Measurements of several laboratories.
Lines come from different studies, so protocols differ.
Target: Mu-type opioid receptor (OPRM1, Homo sapiens, UniProt P35372)

CN[C@]1(c2ccccc2Cl)CCCCC1=O — Ki (ligand displacement; radioligand): 3000 nM
CC(Cc1ccccc1)NCCC(c1ccccc1)c1ccccc1 (stereo not drawn) — IC50 (ligand displacement; radioligand): 1800 nM
Cc1cc(O)cc(C)c1C[C@H](N)C(=O)N1Cc2ccccc2C[C@H]1C(=O)NCC(=O)NCc1ccc(Cl)cc1 — Ki (ligand displacement; radioligand; cell membranes): 2.9 nM
CC(NCCc1ccc(O)cc1)C(O)c1ccc(O)cc1 (stereo not drawn) — IC50 (ligand displacement; radioligand): 9180 nM
Cc1cc(O)cc(C)c1C[C@H](N)C(=O)N1Cc2ccccc2C[C@H]1C(=O)NCC(=O)NCc1ccc(N)cc1 — Ki (ligand displacement; radioligand; cell membranes): 34 nM
COc1ncccc1-c1cnn2ccc(N3CCN(C(=O)OC(C)C)CC3)nc12 — IC50 (cell-free assay): > 30000 nM
CC(=O)Nc1ccccc1-c1cnc2c(c1)C[C@@]1(OCCCc3ccccc3)[C@H]3Cc4ccc(O)c5c4[C@@]1(CCN3CC1CC1)[C@H]2O5 — Ki (cell-free assay): 141 nM
Cc1cc(O)cc(C)c1C[C@H](N)C(=O)N1Cc2ccccc2C[C@@H]1C(=O)NCC(=O)NCc1ccccc1 — Ki (ligand displacement; radioligand; cell membranes): 0.068 nM
Oc1ccc2c3c1O[C@H]1c4ncc(-c5ccccc5)cc4C[C@@]4(OCCCc5cccnc5)[C@@H](C2)N(CC2CC2)CC[C@]314 — Ki (cell-free assay): 3.96 nM
c1ccc([C@]2(CCN[C@H]3CCOc4ccccc43)CCOC3(CCCC3)C2)nc1 — EC50 (cAMP; agonist; luciferase): 1.6 nM
CCCCC/C=C\C/C=C\C/C=C\CCCCC(=O)O — Ki (ligand displacement; radioligand; cell membranes): 22700 nM
CCCCCCCCC[C@@H]1CC(=O)NCC(=O)N[C@H](Cc2ccc(O)cc2)C(=O)NCC(=O)N[C@@H](Cc2ccccc2)C(=O)O1 — Ki (ligand displacement; radioligand): 6400 nM
